The text below walks through data of ChEMBL document CHEMBL4680081, “Synthesis, photophysical properties and biological evaluation of β-alkylaminoporphyrin for photodynamic therapy” (Bioorg Med Chem, 2016).

Each structure is given as a SMILES string. Activity calls are given as the source filed them. The calls are words filed in the database; no cut-off is given here.

Data set [1] can be described thus: Absorption property of the compound in DMSO assessed as Q band maximum absorption wavelength by UV-visible spectrophotometric method. The class given is physicochemical. The gist of the method: (§1)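 UV–visible absorption spectra recorded in DMSO at concentrations 1, 2, 4, 6, 8, 10 µM, with the concentration dependence used to follow aggregation.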
The nature of data set [2]: Drug localization in cytoplasm of human HeLa cells at 5 uM incubated for 4 hrs in dark by Hoechst 33342 staining based confocal fluorescence microscopy. The class given is ADME, subcellular. The gist of the method:
(§2)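 HeLa cells at 1 × 10^5 cells/mL on poly-L-lysine coverslips for 24 h, then 5 µM drug for 4 h in the dark at 37 °C. Nuclei were stained with Hoechst 33342 for 10 min at 37 °C, and cells fixed in 4% paraformaldehyde at 4 °C for 30 min. Confocal imaging: drug excited at 417 nm, emission 600–700 nm; Hoechst excited at 350 nm, emission 450–500 nm.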

Data set [3] is described as follows: Induction of singlet oxygen generation in DMF solution assessed as singlet oxygen quantum yield irradiated with 650 nanometer laser light by DPBF-based assay. The class given is functional.
A short description of data set [4]: Absorption property of the compound in DMSO assessed as Q band molar attenuation coefficient by UV-visible spectrophotometric method. The data set is classed as physicochemical. In a few lines:
as §1

Data set [5] is described as follows: Dark toxicity in human HeLa cells assessed as reduction in cell viability after 24 hrs by MTT assay. The data set is classed as cell-based. In a few lines: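 HeLa cells in DMEM with 10% FBS (37 °C, 5% CO2) were seeded at 2 × 10^4 cells/well and attached for 24 h. Compound at a range of final concentrations was taken up for 24 h in the dark, cells were washed with PBS and left unirradiated. MTT viability was read 24 h later as % survival normalised to no-drug cells. Triplicate experiments.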
Background: Formazan colour is commonly taken as a measure of viable cells.

Data set [6] can be described thus: Absorption property of the compound in DMSO assessed as soret band wavelength molar absorption coefficient by UV-visible spectrophotometric method. The class given is physicochemical. In a few lines: as §1
Data set [7] can be described thus: Emission property of the compound in DMSO assessed as maximum emission wavelength at 4 uM by fluorescence spectrophotometric method. The class given is physicochemical. The gist of the method: (§3)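 Fluorescence spectra recorded on a spectrofluorometer with slits of 1 nm for excitation and 1 or 2 nm for emission.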
Data set [8] in a line: Absorption property of the compound in DMSO assessed as Q band wavelength molar absorption coefficient by UV-visible spectrophotometric method. The data set is classed as physicochemical. The gist of the method:
as §1

Data set [9] relates to HeLa. Kind of data set: Photodynamic antitumor activity against human HeLa cells xenografted in BALB/c nude mouse assessed as reduction in tumor volume at 5 mg/kg, iv followed by laser light irradiation at 100 J/cm2. In general terms: Xenograft models place foreign cells or tissue in a host animal.
A short description of data set [10]: Absorption property of the compound in DMSO assessed as Q band absorption coefficient by UV-visible spectrophotometric method. The data set is classed as physicochemical. The gist of the method: as §1
Data set [11] deals with HeLa. Kind of data set: Phototoxicity against human HeLa cells assessed as reduction in cell viability preincubated for 24 hrs followed by irradiated with 16 J/cm2 of 650 nanometer laser light measured after 24 hrs by MTT assay. The class given is functional, cell-based. As to conditions: light or radiation study. In a few lines:
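HeLa cells at 2 × 10^4 cells/well were attached for 24 h and given compound at a range of final concentrations for 24 h in the dark. After two PBS washes, cells were irradiated with a 650 nm Nd:YAG laser (doses 0–16 J/cm²). MTT viability was read 24 h later as % survival normalised to no-drug cells. Triplicate experiments.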

The nature of data set [12]: Absorption property of the compound in DMSO assessed as soret band maximum absorption wavelength by UV-visible spectrophotometric method. The class given is physicochemical. The gist of the method:
as §1

A short description of data set [13]: Emission property of the compound in DMSO assessed as stokes shift by fluorescence spectrophotometric method. The data set is classed as physicochemical. In a few lines: as §3
Data set [14] is described as follows: Drug localization in nuclear membrane of human HeLa cells at 5 uM incubated for 4 hrs in dark by Hoechst 33342 staining based confocal fluorescence microscopy. The class given is ADME, cell membranes. In a few lines:
as §2

Data set [15] can be described thus: Absorption property of the compound in DMSO assessed as soret band absorption coefficient by UV-visible spectrophotometric method. The data set is classed as physicochemical. The gist of the method: as §1
Data set [16] in a line: Emission property of the compound in DMSO assessed as maximum excited state emission wavelength at 4 uM by fluorescence spectrophotometric method. The class given is physicochemical. In a few lines: as §3

Regarding `COc1ccc(-c2c3nc(c(-c4ccc(OC)cc4)c4ccc([nH]4)c(-c4ccc(OC)cc4)c4nc(c(-c5ccc(OC)cc5)c5ccc2[nH]5)C=C4N2CCCC2)C=C3)cc1`, the Activity was 603 nm in [1]; 0.56 in data set [3]; 0.54 10^4/M/cm in data set [4]; 535 nm in [6]; 683 nm in data set [7]; 668 nm in data set [8]. Moreover, the Activity in data set [10] is given as 0.68 10^4/M/cm; in data set [12], 417 nm; in [13], 15 nm; in data set [15], 13.43 10^4/M/cm; in data set [16], 417 nm. Moreover, the Drug uptake entry in data set [2] and in [14] was “Active” in each case. The IC50 at 24 h in data set [5] was 387 µM. In addition, the outcome in the data set with HeLa [9] was Active. The IC50 in the data set on HeLa [11] is 4.38 µM.

For `COC(C)c1c(C)c2cc3nc(cc4[nH]c(cc5nc(cc1[nH]2)C(C)=C5C(C)O)c(C)c4CCC(=O)O)C(CCC(=O)O)=C3C` (centres undefined), the Activity in data set [3] was determined as 0.18. Further, the IC50 at 24 h in [5] stood at 345 µM. Besides, the IC50 in the data set on HeLa [11] turned out to be 9.46 µM.

Regarding `Cc1ccc(-c2c3nc(c(-c4ccc(C)cc4)c4ccc([nH]4)c(-c4ccc(C)cc4)c4nc(c(-c5ccc(C)cc5)c5ccc2[nH]5)C=C4N2CCCC2)C=C3)cc1`, the Activity in [1] was 602 nm; in data set [3], 0.54; in data set [4], 0.34 10^4/M/cm; in [6] it was 531 nm; in data set [7], 671 nm; in [8], 666 nm. For the same compound, the Activity in data set [10] is on record as 0.58 10^4/M/cm; in data set [12] it was 414 nm; in data set [13], 4 nm; in [15], 16.52 10^4/M/cm; in data set [16], 414 nm. In [5], the IC50 at 24 h came out at 280 µM. For the same compound, in the data set with HeLa [11], the IC50 was 5.33 µM.

On to `Clc1ccc(-c2c3nc(c(-c4ccc(Cl)cc4)c4ccc([nH]4)c(-c4ccc(Cl)cc4)c4nc(c(-c5ccc(Cl)cc5)c5ccc2[nH]5)C=C4N2CCCC2)C=C3)cc1`, for which the Activity was 594 nm in data set [1]; 0.2 in [3]; 0.67 10^4/M/cm in data set [4]; 521 nm in data set [6]; 665 nm in [7]; 648 nm in data set [8]. Also, the Activity in data set [10] is on record as 0.73 10^4/M/cm; in data set [12], 412 nm; in data set [13], 17 nm; in data set [15], 14.75 10^4/M/cm; in [16], 412 nm. Also, the IC50 at 24 h in [5] turned out to be 81.6 µM. Besides, in the data set with HeLa [11], the IC50 worked out at 6.43 µM.

As for `C1=Cc2nc1c(-c1ccccc1)c1ccc([nH]1)c(-c1ccccc1)c1nc(c(-c3ccccc3)c3ccc([nH]3)c2-c2ccccc2)C(N2CCCCC2)=C1`, the Activity is 596 nm in data set [1]; 0.19 in [3]; 0.16 10^4/M/cm in [4]; 524 nm in data set [6]; 669 nm in [7]; 650 nm in data set [8]. Besides, the Activity in [10] was 0.27 10^4/M/cm; in data set [12] it was 412 nm; in [13] it was 19 nm; in data set [15], 8.32 10^4/M/cm; in data set [16], 412 nm. The IC50 at 24 h in [5] is 110 µM. The IC50 in the data set on HeLa [11] was 5.56 µM.

Regarding `C1=Cc2nc1c(-c1ccccc1)c1ccc([nH]1)c(-c1ccccc1)c1nc(c(-c3ccccc3)c3ccc([nH]3)c2-c2ccccc2)C(N2CCOCC2)=C1`, the Activity is 596 nm in data set [1]; 0.25 in data set [3]; 0.56 10^4/M/cm in [4]; 522 nm in [6]; 663 nm in data set [7]; 650 nm in data set [8]. Further, the Activity in data set [10] was 0.69 10^4/M/cm; in data set [12] it was 417 nm; in data set [13], 13 nm; in data set [15] it was 16.08 10^4/M/cm; in data set [16] it was 417 nm. Besides, the IC50 at 24 h in data set [5] is 93.4 µM. Also, the IC50 in the data set with HeLa [11] was 5.06 µM.

Take `C1=Cc2nc1c(-c1ccccc1)c1ccc([nH]1)c(-c1ccccc1)c1nc(c(-c3ccccc3)c3ccc([nH]3)c2-c2ccccc2)C(N2CCCC2)=C1`: the Activity is 601 nm in [1]; 0.43 in data set [3]; 0.25 10^4/M/cm in data set [4]; 528 nm in data set [6]; 665 nm in data set [7]; 664 nm in [8]. The Activity in data set [10] is 0.44 10^4/M/cm; in data set [12], 412 nm; in [13] it was 1 nm; in [15] it was 14.53 10^4/M/cm; in data set [16] it was 412 nm. Moreover, the IC50 at 24 h in data set [5] was found to be 172 µM. Moreover, in the data set with HeLa [11], the IC50 turned out to be 4.56 µM.

A word on the IC50: it is the point on the concentration scale where inhibition reaches its midpoint.
